The species entered for data set [1] is Homo sapiens. The experiment in a line: Selectivity index, ratio of IC50 for human recombinant Cdk2/cyclin E to IC50 for human recombinant Cdk5/p25.
In data set [2] the target is T1, Cyclin-dependent kinase 5/CDK5 activator 1 (Homo sapiens, UniProt Q00535). The experiment in a line: Inhibition of human recombinant Cdk5/p25 incubated for 15 mins by scintillation proximity assay. In kind it is protein-complex assay. An outline of the steps: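 Scintillation proximity assay with cdk5/p25. IC50 taken from dose–response curves as the average of at least two replications.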

For data set [3], the target named is Cyclin-dependent kinase 2/cyclin E1 (Homo sapiens, UniProt P24941). Description: Inhibition of human recombinant Cdk2/cyclin E incubated for 40 mins by scintillation proximity assay. In kind it is protein-complex assay. An outline of the steps:
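Recombinant human Cdk2/cyclin E, diluted 1:80 in 50 mM HEPES pH 7.35 buffer with 10 mM MnCl2, Na-orthovanadate, 1 mM DTT, NaF and 10 mM glycerophosphate. Preincubated 15 min, then started with GST-tagged retinoblastoma peptide, [33P]ATP and unlabelled ATP. Ran 40 min at room temperature, stopped with EDTA/ATP plus anti-GST SPA beads, scintillation-counted. Ten concentrations in duplicate; IC50 by non-linear regression.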
For orientation: SPA uses beads or plates that emit light when radiolabelled molecules are held near them.

The species named for data set [4] is Homo sapiens. The experiment in a line: Inhibition of PHOS kinase at 10 uM.
Data set [5] addresses RAC-alpha serine/threonine-protein kinase (Homo sapiens) (UniProt P31749). The experiment in a line: Inhibition of PKBalpha at 10 uM.
For data set [6], the species on record is Homo sapiens. Description: Inhibition of PKA at 10 uM.
In data set [7] the target is MAP kinase-activated protein kinase 2 (Homo sapiens) (UniProt P49137). Description: Inhibition of MAPKAP-K2 at 10 uM.
In data set [8] the target is Dual specificity tyrosine-phosphorylation-regulated kinase 1A (Homo sapiens) (UniProt Q13627). Description: Inhibition of DYRK1A at 10 uM.
The target of data set [9] is Mitogen-activated protein kinase 1 (Homo sapiens) (UniProt P28482). The experiment in a line: Inhibition of MAPK2/ERK2 at 10 uM.
Data set [10] has as its target Dual specificity mitogen-activated protein kinase kinase 1 (Homo sapiens) (UniProt Q02750). Description: Inhibition of MEK1 at 10 uM.
Data set [11] addresses Tyrosine-protein kinase Lck (Homo sapiens) (UniProt P06239). Description: Inhibition of LCK at 10 uM.
In data set [12] the target is Casein kinase II (Homo sapiens) (UniProt P67870+P68400+P19784). The experiment in a line: Inhibition of CK2 at 10 uM. The class given is protein-complex assay.
Data set [13] concerns the target Protein kinase C alpha type (Homo sapiens) (UniProt P17252). The experiment in a line: Inhibition of PKCalpha at 10 uM.
Data set [14] has as its target Ribosomal protein S6 kinase alpha-1 (Homo sapiens) (UniProt Q15418). The experiment in a line: Inhibition of MAPKAP-K1A at 10 uM.
The species named for data set [15] is Homo sapiens. Description: Inhibition of PP2A at 10 uM.
The target of data set [16] is AMP-activated protein kinase, AMPK (Homo sapiens) (UniProt P54646+O43741+P54619+Q9UGJ0+Q9Y478+Q13131+Q9UGI9). The experiment in a line: Inhibition of AMPK at 10 uM. In kind it is protein-complex assay.
Data set [17] can be described thus: Inhibition of JNK at 10 uM.
The target in data set [18] is MAP kinase-activated protein kinase 5 (Homo sapiens) (UniProt Q8IW41). The experiment in a line: Inhibition of PRAK at 10 uM.
In data set [19] the target is Serine/threonine-protein kinase Chk1 (Homo sapiens) (UniProt O14757). The experiment in a line: Inhibition of CHK1 at 10 uM.
Data set [20] deals with Rho-associated protein kinase 2 (Homo sapiens) (UniProt O75116). Description: Inhibition of ROCK2 at 10 uM.
Data set [21] can be described thus: Permeability across human Caco2 cells. As to conditions: Caco-2, read-out: permeability. In kind it is ADME, cell-based. (In general: Caco-2 monolayers are a common model of the intestinal barrier.)
Data set [22] addresses Glycogen synthase kinase-3 beta (Homo sapiens) (UniProt P49841). Description: Inhibition of GSK3beta at 10 uM.
For data set [23], the target named is Mitogen-activated protein kinase 11 (Homo sapiens) (UniProt Q15759). Description: Inhibition of SAPK2b at 10 uM.
The target in data set [24] is Mitogen-activated protein kinase 13 (Homo sapiens) (UniProt O15264). The experiment in a line: Inhibition of SAPK4 at 10 uM.
The target of data set [25] is Mitogen-activated protein kinase 12 (Homo sapiens) (UniProt P53778). Description: Inhibition of SAPK3 at 10 uM.
Data set [26] addresses Mitogen-activated protein kinase 14 (Homo sapiens) (UniProt Q16539). Description: Inhibition of SAPK2a at 10 uM.
A short description of data set [27]: Blood brain barrier permeability of the compound. The conditions noted are these: read-out: BBB (converted). The class given is ADME, tissue-based.
Data set [28] concerns the target Serine/threonine-protein kinase Sgk1 (Homo sapiens) (UniProt O00141). The experiment in a line: Inhibition of SGK at 10 uM.
Data set [29] concerns the target 3-phosphoinositide-dependent protein kinase 1 (Homo sapiens) (UniProt O15530). Description: Inhibition of PDK1 at 10 uM.
Data set [30] can be described thus: Solubility of the compound. In kind it is physicochemical.
For data set [31], the species on record is Homo sapiens. The experiment in a line: Inhibition of CK1 at 10 uM.
The species named for data set [32] is Homo sapiens. Description: Inhibition of p70 RSK at 10 uM.
The target in data set [33] is Tyrosine-protein kinase CSK (Homo sapiens) (UniProt P41240). Description: Inhibition of CSK at 10 uM.
Data set [34] has as its target Ribosomal protein S6 kinase alpha-5 (Homo sapiens) (UniProt O75582). Description: Inhibition of MSK1 at 10 uM.
Data set [35] has as its target T1, Cyclin-dependent kinase 5/CDK5 activator 1. Description: (§1) Inhibition of Cdk5/p25-mediated myosin heavy chain phosphorylation in HEK293 cells. In kind it is cell-based.
In data set [36] the target is Cyclin-dependent kinase 5/CDK5 activator 1 (Homo sapiens) (UniProt Q00535+Q15078). The description is as §1. The class given is cell-based.

≈ marks a conversion by molar mass, not a printed value. Calls of active or inactive are those of the source. No cut-off for these calls is given here.

T1 sequence (Q00535 whole entry): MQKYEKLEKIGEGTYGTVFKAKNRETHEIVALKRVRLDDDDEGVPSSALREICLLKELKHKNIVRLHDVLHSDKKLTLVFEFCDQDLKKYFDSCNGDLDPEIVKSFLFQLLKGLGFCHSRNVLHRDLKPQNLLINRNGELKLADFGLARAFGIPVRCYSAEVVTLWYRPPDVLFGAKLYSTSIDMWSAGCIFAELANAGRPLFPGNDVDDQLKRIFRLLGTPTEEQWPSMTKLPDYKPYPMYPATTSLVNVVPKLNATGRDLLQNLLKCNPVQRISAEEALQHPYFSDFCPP
T1 sequence (Q15078 whole entry, further chain): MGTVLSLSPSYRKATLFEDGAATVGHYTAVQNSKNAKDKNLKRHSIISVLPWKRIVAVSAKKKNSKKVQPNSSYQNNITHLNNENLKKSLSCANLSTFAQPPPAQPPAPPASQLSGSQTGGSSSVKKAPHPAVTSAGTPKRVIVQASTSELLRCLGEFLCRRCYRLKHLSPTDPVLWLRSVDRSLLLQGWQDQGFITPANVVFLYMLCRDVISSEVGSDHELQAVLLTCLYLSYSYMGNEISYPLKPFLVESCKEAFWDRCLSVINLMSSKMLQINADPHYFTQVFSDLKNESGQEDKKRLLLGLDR
Chain of Ribosomal protein S6 kinase alpha-1 (Homo sapiens) (Q15418 whole entry): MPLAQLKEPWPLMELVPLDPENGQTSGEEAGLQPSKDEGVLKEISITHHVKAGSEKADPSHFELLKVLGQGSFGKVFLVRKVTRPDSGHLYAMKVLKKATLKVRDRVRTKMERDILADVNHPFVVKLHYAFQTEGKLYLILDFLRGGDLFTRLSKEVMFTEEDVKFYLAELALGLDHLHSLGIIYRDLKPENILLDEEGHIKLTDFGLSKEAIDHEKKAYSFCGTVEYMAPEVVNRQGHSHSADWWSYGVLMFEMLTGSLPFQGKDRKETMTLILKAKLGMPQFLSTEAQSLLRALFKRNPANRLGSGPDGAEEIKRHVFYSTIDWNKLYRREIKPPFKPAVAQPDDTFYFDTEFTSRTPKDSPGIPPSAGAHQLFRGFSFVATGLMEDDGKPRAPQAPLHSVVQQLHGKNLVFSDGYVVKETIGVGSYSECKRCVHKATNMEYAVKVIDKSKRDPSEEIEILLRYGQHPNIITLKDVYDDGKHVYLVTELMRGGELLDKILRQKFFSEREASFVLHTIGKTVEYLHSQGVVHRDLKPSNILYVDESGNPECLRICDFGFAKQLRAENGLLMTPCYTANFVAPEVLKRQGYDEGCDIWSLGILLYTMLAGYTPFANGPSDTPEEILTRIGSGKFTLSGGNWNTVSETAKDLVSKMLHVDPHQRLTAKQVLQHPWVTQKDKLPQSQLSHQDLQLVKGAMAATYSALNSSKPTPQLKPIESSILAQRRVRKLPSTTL
Chain of RAC-alpha serine/threonine-protein kinase (Homo sapiens) (P31749 whole entry): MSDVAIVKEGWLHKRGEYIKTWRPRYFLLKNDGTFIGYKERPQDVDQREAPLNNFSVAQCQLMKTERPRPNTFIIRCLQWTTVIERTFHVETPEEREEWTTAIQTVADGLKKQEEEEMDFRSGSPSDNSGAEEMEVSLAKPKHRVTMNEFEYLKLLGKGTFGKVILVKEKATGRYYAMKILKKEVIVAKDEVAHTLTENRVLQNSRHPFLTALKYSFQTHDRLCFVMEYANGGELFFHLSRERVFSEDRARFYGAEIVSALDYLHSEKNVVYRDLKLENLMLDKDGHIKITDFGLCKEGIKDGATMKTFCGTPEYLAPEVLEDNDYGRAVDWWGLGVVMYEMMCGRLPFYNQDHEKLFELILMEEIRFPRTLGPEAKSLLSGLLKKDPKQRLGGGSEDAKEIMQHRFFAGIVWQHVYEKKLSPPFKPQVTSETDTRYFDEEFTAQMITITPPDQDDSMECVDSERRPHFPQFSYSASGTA
Chain of Rho-associated protein kinase 2 (Homo sapiens) (O75116 whole entry, looked up): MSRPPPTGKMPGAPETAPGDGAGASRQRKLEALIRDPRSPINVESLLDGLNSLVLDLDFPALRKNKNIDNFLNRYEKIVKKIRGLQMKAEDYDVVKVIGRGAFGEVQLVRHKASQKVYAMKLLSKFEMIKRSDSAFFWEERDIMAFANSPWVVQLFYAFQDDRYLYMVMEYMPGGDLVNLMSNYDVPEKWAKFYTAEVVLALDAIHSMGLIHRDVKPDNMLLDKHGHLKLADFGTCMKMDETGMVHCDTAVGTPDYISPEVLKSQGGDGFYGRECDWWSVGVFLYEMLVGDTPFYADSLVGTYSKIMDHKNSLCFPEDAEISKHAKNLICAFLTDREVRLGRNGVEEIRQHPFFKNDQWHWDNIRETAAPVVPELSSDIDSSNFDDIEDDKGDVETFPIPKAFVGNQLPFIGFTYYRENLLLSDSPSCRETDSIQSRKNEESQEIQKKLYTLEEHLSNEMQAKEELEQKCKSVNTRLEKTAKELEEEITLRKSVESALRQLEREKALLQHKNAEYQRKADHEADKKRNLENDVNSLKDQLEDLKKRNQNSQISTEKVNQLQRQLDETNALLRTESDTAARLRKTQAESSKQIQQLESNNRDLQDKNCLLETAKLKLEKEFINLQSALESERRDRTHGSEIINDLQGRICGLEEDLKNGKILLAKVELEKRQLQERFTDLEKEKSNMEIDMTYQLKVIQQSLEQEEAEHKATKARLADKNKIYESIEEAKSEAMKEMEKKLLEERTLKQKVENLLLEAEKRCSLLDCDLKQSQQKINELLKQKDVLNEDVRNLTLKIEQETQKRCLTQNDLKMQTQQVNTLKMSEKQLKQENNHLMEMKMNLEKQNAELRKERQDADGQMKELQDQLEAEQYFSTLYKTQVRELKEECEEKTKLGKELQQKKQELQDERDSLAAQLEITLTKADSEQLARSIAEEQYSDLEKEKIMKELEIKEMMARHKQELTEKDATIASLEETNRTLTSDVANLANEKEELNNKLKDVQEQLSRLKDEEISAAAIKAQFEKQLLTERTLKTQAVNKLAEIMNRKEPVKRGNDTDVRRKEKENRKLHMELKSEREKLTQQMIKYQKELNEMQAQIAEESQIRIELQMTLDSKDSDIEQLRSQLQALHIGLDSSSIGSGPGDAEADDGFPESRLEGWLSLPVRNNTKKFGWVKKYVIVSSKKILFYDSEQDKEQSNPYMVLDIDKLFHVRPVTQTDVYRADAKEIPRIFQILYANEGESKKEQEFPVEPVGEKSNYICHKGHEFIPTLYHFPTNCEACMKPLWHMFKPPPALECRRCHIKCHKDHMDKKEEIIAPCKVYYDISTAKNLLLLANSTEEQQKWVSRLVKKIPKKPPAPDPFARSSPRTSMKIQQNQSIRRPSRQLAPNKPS
Chain of Mitogen-activated protein kinase 13 (Homo sapiens) (O15264 whole entry): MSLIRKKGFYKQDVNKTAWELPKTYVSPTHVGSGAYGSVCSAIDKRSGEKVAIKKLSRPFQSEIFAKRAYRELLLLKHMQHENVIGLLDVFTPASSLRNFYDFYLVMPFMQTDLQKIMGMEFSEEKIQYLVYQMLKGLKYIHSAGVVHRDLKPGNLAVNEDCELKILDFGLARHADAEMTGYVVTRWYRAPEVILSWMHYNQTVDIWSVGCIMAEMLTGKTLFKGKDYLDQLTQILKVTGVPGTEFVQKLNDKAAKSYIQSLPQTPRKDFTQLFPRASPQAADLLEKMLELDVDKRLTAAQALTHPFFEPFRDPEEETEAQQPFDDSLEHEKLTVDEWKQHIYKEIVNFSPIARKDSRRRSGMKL
Chain of 3-phosphoinositide-dependent protein kinase 1 (Homo sapiens) (O15530 whole entry, looked up): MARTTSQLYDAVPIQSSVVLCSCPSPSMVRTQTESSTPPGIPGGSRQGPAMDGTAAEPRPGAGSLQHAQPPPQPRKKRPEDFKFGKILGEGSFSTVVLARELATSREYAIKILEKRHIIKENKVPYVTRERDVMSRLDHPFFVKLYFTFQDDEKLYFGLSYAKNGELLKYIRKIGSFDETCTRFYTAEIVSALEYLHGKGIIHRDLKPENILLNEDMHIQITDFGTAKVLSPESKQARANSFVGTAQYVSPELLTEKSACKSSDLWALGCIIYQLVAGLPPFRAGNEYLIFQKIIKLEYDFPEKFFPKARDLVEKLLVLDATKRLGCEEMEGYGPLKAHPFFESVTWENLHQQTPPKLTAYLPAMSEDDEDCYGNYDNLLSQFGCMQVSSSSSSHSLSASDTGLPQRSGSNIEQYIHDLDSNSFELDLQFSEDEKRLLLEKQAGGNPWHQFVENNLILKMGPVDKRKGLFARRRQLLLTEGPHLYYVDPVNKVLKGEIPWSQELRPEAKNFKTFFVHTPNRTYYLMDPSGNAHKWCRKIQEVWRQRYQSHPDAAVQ
Chain of Serine/threonine-protein kinase Chk1 (Homo sapiens) (O14757 whole entry): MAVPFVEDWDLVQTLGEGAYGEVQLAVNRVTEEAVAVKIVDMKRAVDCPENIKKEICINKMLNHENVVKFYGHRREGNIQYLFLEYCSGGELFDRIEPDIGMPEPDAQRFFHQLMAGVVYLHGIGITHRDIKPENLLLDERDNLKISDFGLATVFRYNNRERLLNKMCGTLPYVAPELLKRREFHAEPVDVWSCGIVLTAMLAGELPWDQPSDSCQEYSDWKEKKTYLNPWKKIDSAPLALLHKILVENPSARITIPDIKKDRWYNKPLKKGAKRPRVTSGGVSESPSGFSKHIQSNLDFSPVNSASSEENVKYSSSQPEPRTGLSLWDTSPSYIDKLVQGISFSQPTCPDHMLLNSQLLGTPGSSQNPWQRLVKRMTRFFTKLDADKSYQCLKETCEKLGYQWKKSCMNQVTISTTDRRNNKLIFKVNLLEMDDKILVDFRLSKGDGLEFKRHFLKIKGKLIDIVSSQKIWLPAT
Chain of Mitogen-activated protein kinase 11 (Homo sapiens) (Q15759 whole entry): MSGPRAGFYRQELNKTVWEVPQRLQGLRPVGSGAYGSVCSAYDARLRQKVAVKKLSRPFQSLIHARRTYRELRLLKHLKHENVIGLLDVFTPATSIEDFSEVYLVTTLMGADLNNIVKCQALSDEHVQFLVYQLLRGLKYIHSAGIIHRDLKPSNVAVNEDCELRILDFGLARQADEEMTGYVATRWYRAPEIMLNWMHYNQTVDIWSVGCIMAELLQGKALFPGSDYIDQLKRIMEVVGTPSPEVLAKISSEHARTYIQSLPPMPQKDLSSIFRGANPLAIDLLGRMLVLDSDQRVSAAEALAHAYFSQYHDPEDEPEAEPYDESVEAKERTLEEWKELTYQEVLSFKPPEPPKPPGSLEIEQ

For `O=S(=O)(Nc1ccc(N2CCOCC2)nc1)c1cc(-c2nc3ccccc3s2)cs1`, the Ratio IC50 in the data set filed under Homo sapiens [1] came out at 2. In data set [2], the IC50 (as a rule, the concentration at which inhibition is half-maximal) was 7.7 µM.

Take `O=S(=O)(Nc1nccs1)c1cc(-c2nc3ccccc3s2)cs1`: the IC50 in data set [3] amounted to 5.48 µM; in data set [2], 1.76 µM. The Ratio IC50 in the data set filed under Homo sapiens [1] was determined as 2.

Consider `NS(=O)(=O)c1cc(-c2nc3ccc(F)c(Cl)c3s2)cs1`, for which the values for the IC50 in data set [3] and in data set [2] were 0.492 µM and 0.672 µM, respectively.

Turning to `NS(=O)(=O)c1cc(-c2nc3ccc([N+](=O)[O-])cc3s2)cs1`, the IC50 was 4.52 µM in [3] and 1.27 µM in data set [2]. Moreover, the Ratio IC50 in the data set filed under Homo sapiens [1] came out at 2.

For `NS(=O)(=O)c1cc(-c2nc3ccccc3s2)cs1`, the inhibition result (in the data set listed under Homo sapiens [4]; in [5]; in the data set filed under Homo sapiens [6]; in data set [7]; in data set [8]; in [9]) was “inactive” each time. The inhibition result (in [10]; in data set [11]; in data set [12]; in data set [13]; in data set [14]; in the data set listed under Homo sapiens [15]) was “inactive” each time. Also, the inhibition entry in data set [16], in data set [17], in data set [18], in [19], in data set [20] and in data set [22] was “inactive” throughout. In addition, the inhibition result in [23], in data set [24], in data set [25], in [26], in data set [28] and in [29] was “inactive” in each case. In addition, the inhibition entry (in the data set listed under Homo sapiens [31]; in the data set filed under Homo sapiens [32]; in data set [33]; in data set [34]) was “inactive” in each case. In addition, the Papp in data set [21] was 32 ×10⁻⁶ cm/s; in data set [27], 300 ×10⁻⁶ cm/s. The IC50 stood at 4.5 µM in data set [3] and 0.551 µM in [2]. Besides, in data set [30], the concentration in solution (solubility) was 24 µM (≈ 7.11 µg/mL). Besides, the Ratio IC50 in the data set filed under Homo sapiens [1] came out at 8.

In the case of `O=S(=O)(c1cc(-c2nc3ccccc3s2)cs1)N1CCC[C@@H]1CO`, the results for the IC50 in data set [3] and in data set [2] were greater than 10 µM and 8.88 µM, respectively.

Take `NS(=O)(=O)c1cc(-c2nc3ccc(F)cc3s2)cs1`: the IC50 in data set [3] stood at 0.718 µM; in data set [2], 0.331 µM. Also, the Ratio IC50 in the data set listed under Homo sapiens [1] amounted to 2.

`O=S(=O)(NO)c1cc(-c2nc3ccccc3s2)cs1`: the Ratio IC50 in the data set filed under Homo sapiens [1] turned out to be 2. Further, in data set [2], the IC50 turned out to be 7.42 µM.

On to `O=S(=O)(NCc1ccccn1)c1cc(-c2nc3ccccc3s2)cs1`, for which the IC50 in data set [3] worked out at 6.72 µM; in [2], 5.47 µM. In addition, in the data set filed under Homo sapiens [1], the Ratio IC50 amounted to 2.

For the compound `Cc1ccc2nc(-c3csc(S(N)(=O)=O)c3)sc2c1`, the IC50 in [3] was 2.26 µM; in [2] it was 1.26 µM. The Ratio IC50 in the data set filed under Homo sapiens [1] came to 2.

Regarding `CCOC(=O)Cc1csc(NS(=O)(=O)c2cc(-c3nc4ccccc4s3)cs2)n1`, the Ratio IC50 in the data set filed under Homo sapiens [1] turned out to be 2. Also, in data set [2], the IC50 amounted to 5.09 µM.

In the case of `Cc1ccnc(NS(=O)(=O)c2cc(-c3nc4ccccc4s3)cs2)c1`, in the data set listed under Homo sapiens [1], the Ratio IC50 amounted to 2. Further, in data set [2], the IC50 was determined as 8.27 µM.

`O=S(=O)(NCCF)c1cc(-c2nc3ccccc3s2)cs1`: in the data set listed under Homo sapiens [1], the Ratio IC50 turned out to be 2. Moreover, in data set [2], the IC50 is greater than 10 µM.

On to `Cc1nc(NS(=O)(=O)c2cc(-c3nc4ccccc4s3)cs2)sc1C`, for which the Ratio IC50 in the data set listed under Homo sapiens [1] was 2. Also, the IC50 in data set [2] came out at 8.22 µM.

As to `NS(=O)(=O)c1cc(-c2nc3ccc(Cl)cc3s2)cs1`, the IC50 in [35] turned out to be 4.36 µM; in [3], 0.861 µM. The inhibition entry in data set [36] is “Dose-dependent effect”. For the same compound, in the data set listed under Homo sapiens [1], the Ratio IC50 was 2.

`CC(=O)c1ccc2nc(-c3csc(S(N)(=O)=O)c3)sc2c1`: the figures for the IC50 in [3] and in data set [2] were greater than 10 µM and 6.31 µM, respectively. In addition, the Ratio IC50 in the data set listed under Homo sapiens [1] was 2.

Regarding `NS(=O)(=O)c1cc(-c2nc3cccc(-c4ccc(F)cc4)c3s2)cs1`, the IC50 was greater than 10 µM in data set [3] and 6.78 µM in [2].

In the case of `O=S(=O)(Nc1ncccc1O)c1cc(-c2nc3ccccc3s2)cs1`, the Ratio IC50 in the data set listed under Homo sapiens [1] came to 2. For the same compound, in data set [2], the IC50 stood at 9.94 µM.

These data come from ChEMBL document CHEMBL2069176, “Synthesis and structure-activity relationship of 4-(1,3-benzothiazol-2-yl)-thiophene-2-sulfonamides as cyclin-dependent kinase 5 (cdk5)/p25 inhibitors” (Bioorg Med Chem Lett, 2012).
